Test results reported in ChEMBL document CHEMBL2417382, “Derivatives of grindelic acid: from a non-active natural diterpene to synthetic antitumor derivatives” (2013).
Active and inactive are the calls of the source. No cut-off for these calls is given here.

Legend:
Format in all cases: functional
T47D = assay: Antiproliferative activity against human T47D cells after 48 hrs by SRB assay
Procedure, shortened: (§1)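 Cells grown in RPMI 1640 with 5% heat-inactivated FCS and 2 mM L-glutamine. Seeded per well at 20,000 (WiDr), 15,000 (T-47D) or 10,000 (HeLa, SW1573, HBL-100). Dosing started the day after plating, in triplicate at 1–100 µM, with 0.25% DMSO as the vehicle control. After 48 h, TCA fixation, SRB staining and OD at 492 nm. Percentage growth calculated against untreated cells from OD at T0 and end, using NCI formulas.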

WiDr = assay: Antiproliferative activity against human WiDr cells after 48 hrs by SRB assay; procedure, shortened: as §1
SW1573 = assay: Antiproliferative activity against human SW1573 cells after 48 hrs by SRB assay; conditions: SW1573, 48 h; procedure, shortened: as §1
HeLa = assay: Antiproliferative activity against human HeLa cells after 48 hrs by SRB assay; procedure, shortened: as §1
HBL-100 = assay: Antiproliferative activity against human HBL100 cells after 48 hrs by SRB assay; conditions: HBL-100, 48 h; procedure, shortened: as §1

Row | Structure (SMILES) | GI50 (T47D) | GI50 (SW1573) | GI50 (HeLa) | GI50 (WiDr) | GI50 (HBL-100)
1 | CC1=CC[C@H]2C(C)(C)CCC[C@]2(C)[C@@]12CC[C@@](C)(C[C@H]1O[C@@H]1CO)O2 | 15 µM | 18 µM | 17 µM | 17 µM | 16 µM
2 | CC1=CC[C@H]2C(C)(C)CCC[C@]2(C)[C@@]12CC[C@@](C)(CC(=O)N(Cc1ccccc1)C(C)(C)C(=O)NC(C)(C)C)O2 | 3.9 µM | 11 µM | 5.3 µM | 12 µM | 4.6 µM
3 | CC1=CC[C@H]2C(C)(C)CCC[C@]2(C)[C@@]12CC[C@@](C)(CCn1cc(C[C@]3(C)CC[C@@]4(O3)C(C)=CC[C@H]3C(C)(C)CCC[C@@]34C)nn1)O2 | 17 µM | 11 µM | 17 µM | inactive | 9.3 µM
4 | CC1=CC[C@H]2C(C)(C)CCC[C@]2(C)[C@@]12CC[C@@](C)(CCn1cc(CCCCc3cn(CC[C@]4(C)CC[C@@]5(O4)C(C)=CC[C@H]4C(C)(C)CCC[C@@]45C)nn3)nn1)O2 | 4.3 µM | 3 µM | 2.7 µM | – | 2.9 µM
5 | CC1=CC[C@H]2C(C)(C)CCC[C@]2(C)[C@@]12CC[C@@](C)(CC(=O)O)O2 | 69 µM | 49 µM | 60 µM | 57 µM | 46 µM
6 | C#Cc1cccc(-c2cn(CC[C@]3(C)CC[C@@]4(O3)C(C)=CC[C@H]3C(C)(C)CCC[C@@]34C)nn2)c1 | > 100 µM | > 100 µM | > 100 µM | > 100 µM | > 100 µM
7 | CC1=CC[C@H]2C(C)(C)CCC[C@]2(C)[C@@]12CC[C@@](C)(CCOC(=O)n1ccnc1)O2 | 17 µM | 17 µM | 18 µM | 13 µM | 16 µM
8 | CC1=CC[C@H]2C(C)(C)CCC[C@]2(C)[C@@]12CC[C@@](C)(CC(=O)N(c1ccccc1)C(C)(C)C(=O)NC(C)(C)C)O2 | 5.3 µM | 5.8 µM | 5.7 µM | 6.8 µM | 5.4 µM
9 | C#CCNC(=O)OCC[C@]1(C)CC[C@@]2(O1)C(C)=CC[C@H]1C(C)(C)CCC[C@@]12C | 16 µM | 13 µM | 14 µM | 12 µM | 14 µM
10 | CC1=CC[C@H]2C(C)(C)CCC[C@]2(C)[C@@]12CC[C@@](C)(CC(=O)N(Cc1ccccc1)C(C)(C)C(=O)NCCN1CCOCC1)O2 | 19 µM | 16 µM | 18 µM | 12 µM | 16 µM
11 | CC1=CC[C@H]2C(C)(C)CCC[C@]2(C)[C@@]12CC[C@@](C)(C/C=C(\C)CO)O2 | 15 µM | 18 µM | 16 µM | 19 µM | 16 µM
12 | CCOC(=O)/C(C)=C/C[C@]1(C)CC[C@@]2(O1)C(C)=CC[C@H]1C(C)(C)CCC[C@@]12C | 32 µM | 20 µM | 18 µM | 37 µM | 17 µM
13 | CC1=CC[C@H]2C(C)(C)CCC[C@]2(C)[C@@]12CC[C@@](C)(CC(=O)N(Cc1ccccc1)C(C)(C)C(=O)NC(C)(C)C(C)(C)C)O2 | 40 µM | 14 µM | 30 µM | 49 µM | 10 µM
14 | CC1=CC[C@H]2C(C)(C)CCC[C@]2(C)[C@@]12CC[C@@](C)(CC(=O)N(c1ccccc1)C(C)(C)C(=O)Nc1c(C)cccc1C)O2 | 21 µM | 5.9 µM | 22 µM | 37 µM | 8.7 µM
15 | CC[C@@]1(O)C(=O)OCc2c1cc1n(c2=O)Cc2cc3ccccc3nc2-1 [CAMPTOTHECIN] | 2 µM | 0.25 µM | 0.6 µM | 1.8 µM | 0.23 µM
16 | CCCCCCCCCCc1cn(CC[C@]2(C)CC[C@@]3(O2)C(C)=CC[C@H]2C(C)(C)CCC[C@@]23C)nn1 | 44 µM | 15 µM | 25 µM | 15 µM | 16 µM
17 | CC1=CC[C@H]2C(C)(C)CCC[C@]2(C)[C@@]12CC[C@@](C)(CC=O)O2 | 26 µM | 17 µM | 17 µM | 15 µM | 14 µM
18 | CC1=CC[C@H]2C(C)(C)CCC[C@]2(C)[C@@]12CC[C@@](C)(CC(=O)N(Cc1ccccc1)C(C)(C)C(=O)NC1CCCCC1)O2 | 4.4 µM | 3.6 µM | 4.7 µM | 5.1 µM | 3.7 µM
19 | CCCCNC(=O)C(C)(C)N(Cc1ccccc1)C(=O)C[C@]1(C)CC[C@@]2(O1)C(C)=CC[C@H]1C(C)(C)CCC[C@@]12C | 3 µM | 1.8 µM | 2.9 µM | 3.1 µM | 1.9 µM
20 | CC1=CC[C@H]2C(C)(C)CCC[C@]2(C)[C@@]12CC[C@@](C)(CCn1cc(COc3cccc(OCc4cn(CC[C@]5(C)CC[C@@]6(O5)C(C)=CC[C@H]5C(C)(C)CCC[C@@]56C)nn4)c3)nn1)O2 | > 100 µM | > 100 µM | > 100 µM | > 100 µM | > 100 µM

Further lines, with some results ahead:

Row | GI50 (T47D) | GI50 (SW1573) | GI50 (HeLa) | Structure (SMILES) | GI50 (WiDr) | GI50 (HBL-100)
21 | > 100 µM | > 72 µM | > 100 µM | CC1=CC[C@H]2C(C)(C)CC[C@H](O)[C@]2(C)[C@@]12CC[C@@](C)(CC(=O)O)O2 | > 100 µM | > 100 µM
22 | > 100 µM | > 100 µM | > 100 µM | CC1=CC[C@H]2C(C)(C)CCC[C@]2(C)[C@@]12CC[C@@](C)(CCN=[N+]=[N-])O2 | > 100 µM | > 100 µM
23 | 31 µM | 5.1 µM | 11 µM | CC1=CC[C@H]2C(C)(C)CCC[C@]2(C)[C@@]12CC[C@@](C)(CC(=O)N(Cc1ccccc1)C(C)(C)C(=O)Nc1c(C)cccc1C)O2 | 38 µM | 8.9 µM
24 | 32 µM | 18 µM | 19 µM | CCOC(=O)/C=C/C[C@]1(C)CC[C@@]2(O1)C(C)=CC[C@H]1C(C)(C)CCC[C@@]12C | 35 µM | 16 µM
25 | 16 µM | 18 µM | 17 µM | CC1=CC[C@H]2C(C)(C)CCC[C@]2(C)[C@@]12CC[C@@](C)(C[C@@H]1O[C@H]1CO)O2 | 19 µM | 16 µM
26 | 16 µM | 19 µM | 17 µM | CC1=CC[C@H]2C(C)(C)CCC[C@]2(C)[C@@]12CC[C@@](C)(CCO)O2 | 21 µM | 17 µM
27 | 17 µM | 17 µM | 18 µM | CC1=CC[C@H]2C(C)(C)CCC[C@]2(C)[C@@]12CC[C@@](C)(C/C=C/CO)O2 | 17 µM | 17 µM
28 | 28 µM | 15 µM | 16 µM | C#CC[C@]1(C)CC[C@@]2(O1)C(C)=CC[C@H]1C(C)(C)CCC[C@@]12C | 4.8 µM | 17 µM
29 | 1.9 µM | 1.2 µM | 1.6 µM | CC1=CC[C@H]2C(C)(C)CCC[C@]2(C)[C@@]12CC[C@@](C)(CC(=O)N(Cc1ccccc1)C(C)(C)C(=O)NCc1ccccc1)O2 | 1.8 µM | 0.95 µM
30 | 4.3 µM | 8 µM | 7.8 µM | CC1=CC[C@H]2C(C)(C)CCC[C@]2(C)[C@@]12CC[C@@](C)(CCOC(=O)NCCCN(C)C)O2 | 1.4 µM | 6.1 µM
31 | > 100 µM | > 100 µM | > 100 µM | CC1=CC[C@H]2C(C)(C)CCC[C@]2(C)[C@@]12CC[C@@](C)(CCOC(=O)NCc1cn(CC[C@]3(C)CC[C@@]4(O3)C(C)=CC[C@H]3C(C)(C)CCC[C@@]34C)nn1)O2 | > 100 µM | > 100 µM
32 | 19 µM | 18 µM | 16 µM | COC(=O)C[C@]1(C)CC[C@@]2(O1)C(C)=CC[C@H]1C(C)(C)CCC[C@@]12C | 23 µM | 17 µM
